Measured values taken from ChEMBL document CHEMBL1764974, “The discovery of phthalazinone-based human H1 and H3 single-ligand antagonists suitable for intranasal administration for the treatment of allergic rhinitis” (J Med Chem, 2011).

Legend:
[1] = Clearance in Beagle dog at 2 mg/kg, po and 1 mg/kg, iv; type: ADME, organism-based, Canis lupus familiaris; conditions: in vivo
[2] = Half life in CD rat at 3 mg/kg, po and 1 mg/kg, iv; type: ADME, organism-based; conditions: in vivo
In short: (§1)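 Male CD rats dosed 3.0 mg/kg po and 1.0 mg/kg iv, groups of 3 or 7 animals. Clearance, Vss, t1/2 and F are reported with ranges, and clearance is also expressed as % of liver blood flow.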

[3] = Ratio of drug level in brain to blood in CD rat at 1 mg/kg, iv; type: ADME, organism-based; design: dose 1 mg/kg, route intravenous; conditions: read-out: BBR
[4] = Oral bioavailability in Beagle dog at 2 mg/kg; type: ADME, organism-based, Canis lupus familiaris; conditions: in vivo
[5] = target: T1, Alpha-1B adrenergic receptor (Homo sapiens, UniProt P35368); test: Binding affinity to human adrenergic Alpha-1B receptor expressed in rat intact fibroblasts
T1 sequence (P35368 whole entry): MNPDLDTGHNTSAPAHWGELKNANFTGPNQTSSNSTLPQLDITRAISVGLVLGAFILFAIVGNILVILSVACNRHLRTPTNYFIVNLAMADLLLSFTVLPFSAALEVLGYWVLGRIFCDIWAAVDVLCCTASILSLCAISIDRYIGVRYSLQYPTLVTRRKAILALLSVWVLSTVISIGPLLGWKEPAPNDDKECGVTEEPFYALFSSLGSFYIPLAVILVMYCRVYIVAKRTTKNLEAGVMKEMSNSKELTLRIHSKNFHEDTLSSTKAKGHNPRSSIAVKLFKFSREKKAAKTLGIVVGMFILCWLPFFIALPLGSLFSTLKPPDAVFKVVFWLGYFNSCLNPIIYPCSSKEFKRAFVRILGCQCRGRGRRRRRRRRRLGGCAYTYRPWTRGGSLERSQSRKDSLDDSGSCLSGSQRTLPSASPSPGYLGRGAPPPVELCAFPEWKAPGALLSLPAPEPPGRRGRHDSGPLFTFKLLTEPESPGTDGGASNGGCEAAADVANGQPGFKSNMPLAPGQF
In short: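 Plate-based calcium imaging in intact Rat1 fibroblasts expressing the human α1B adrenoceptor.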

[6] = Volume of distribution at steady state in CD rat at 3 mg/kg, po and 1 mg/kg, iv; type: ADME, organism-based; conditions: in vivo, read-out: Vdss; in short: as §1
[7] = Oral bioavailability in CD rat at 3 mg/kg; type: ADME, organism-based; conditions: in vivo; in short: as §1
[8] = Clearance in CD rat at 3 mg/kg, po and 1 mg/kg, iv; type: ADME, organism-based; conditions: in vivo; in short: as §1
Histamine H3 receptor = Histamine H3 receptor (Homo sapiens, UniProt Q9Y5N1); test: Antagonist activity at human recombinant histamine H3 receptor expressed in CHO cells assessed as inhibition of histamine-induced GTP-gammaS binding; type: functional, cell-based
Sequence of Histamine H3 receptor (Q9Y5N1 whole entry): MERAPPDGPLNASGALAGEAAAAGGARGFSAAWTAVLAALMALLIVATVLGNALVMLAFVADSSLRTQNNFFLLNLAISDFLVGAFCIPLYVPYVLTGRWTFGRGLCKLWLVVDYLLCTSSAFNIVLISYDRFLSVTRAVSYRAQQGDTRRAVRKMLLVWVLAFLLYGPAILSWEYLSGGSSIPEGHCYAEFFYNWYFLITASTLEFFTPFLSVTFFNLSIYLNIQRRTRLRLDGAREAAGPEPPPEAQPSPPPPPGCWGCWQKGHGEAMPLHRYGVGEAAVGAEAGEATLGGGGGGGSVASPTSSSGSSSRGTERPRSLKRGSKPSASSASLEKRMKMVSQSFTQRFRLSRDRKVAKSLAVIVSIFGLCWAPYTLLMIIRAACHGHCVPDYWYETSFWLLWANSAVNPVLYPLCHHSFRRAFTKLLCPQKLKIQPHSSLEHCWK
In short: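 Membranes from CHO cells transfected with cloned human H3 receptor; reduction of histamine-stimulated GTPγS binding, detected by scintillation proximity.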

[9] = Half life in Beagle dog at 2 mg/kg, po and 1 mg/kg, iv; type: ADME, organism-based, Canis lupus familiaris; conditions: in vivo
Rattus norvegicus = test: Liver blood flow in CD rat at 3 mg/kg, po and 1 mg/kg, iv; type: ADME, organism-based; conditions: in vivo; in short: as §1
[10] = target: T2, Alpha-1A adrenergic receptor (Homo sapiens, UniProt P35348); test: Binding affinity to human adrenergic alpha1A receptor expressed in rat intact fibroblasts
T2 sequence (P35348 whole entry): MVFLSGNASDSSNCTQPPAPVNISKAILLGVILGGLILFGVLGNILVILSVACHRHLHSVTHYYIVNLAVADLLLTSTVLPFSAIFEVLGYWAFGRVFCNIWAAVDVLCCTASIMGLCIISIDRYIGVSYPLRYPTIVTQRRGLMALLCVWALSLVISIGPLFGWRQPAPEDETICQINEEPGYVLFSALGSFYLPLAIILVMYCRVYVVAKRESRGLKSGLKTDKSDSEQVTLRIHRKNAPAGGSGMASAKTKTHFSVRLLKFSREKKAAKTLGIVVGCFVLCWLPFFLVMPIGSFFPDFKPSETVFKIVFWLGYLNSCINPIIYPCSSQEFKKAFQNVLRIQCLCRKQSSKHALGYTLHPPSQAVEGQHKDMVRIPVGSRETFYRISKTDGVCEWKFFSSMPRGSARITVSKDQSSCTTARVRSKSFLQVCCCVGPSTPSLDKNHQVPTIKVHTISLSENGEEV

[11] = Volume of distribution at steady state in Beagle dog at 2 mg/kg, po and 1 mg/kg, iv; type: ADME, organism-based, Canis lupus familiaris; conditions: in vivo, read-out: Vdss
Cytochrome P450 2D6 = Cytochrome P450 2D6 (Homo sapiens, UniProt P10635); test: Inhibition of CYP2D6; type: ADME
Sequence of Cytochrome P450 2D6 (P10635 whole entry): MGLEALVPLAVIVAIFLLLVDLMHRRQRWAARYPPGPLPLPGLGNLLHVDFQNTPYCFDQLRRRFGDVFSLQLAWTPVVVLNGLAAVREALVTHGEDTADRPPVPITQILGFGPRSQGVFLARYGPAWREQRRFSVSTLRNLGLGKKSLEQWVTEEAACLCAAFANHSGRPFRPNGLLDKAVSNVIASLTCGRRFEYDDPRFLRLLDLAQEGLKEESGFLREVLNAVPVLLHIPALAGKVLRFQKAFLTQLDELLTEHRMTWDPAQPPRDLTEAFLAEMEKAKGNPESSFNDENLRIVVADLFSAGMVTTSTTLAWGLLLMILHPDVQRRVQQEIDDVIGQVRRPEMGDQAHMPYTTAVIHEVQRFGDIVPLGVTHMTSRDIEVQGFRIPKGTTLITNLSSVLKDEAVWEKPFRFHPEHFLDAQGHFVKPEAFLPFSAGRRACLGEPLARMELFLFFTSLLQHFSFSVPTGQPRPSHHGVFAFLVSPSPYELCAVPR

[12] = Bioavailability in intranasally dosed human; type: ADME, organism-based; conditions: in vivo, inhaled or intranasal
Cavia porcellus = test: Antiallergic rhinitis activity in conscious guinea pig assessed as duration of inhibition of histamine-induced nasal congestion at 1 mg/ml administered intranasally; type: functional

CN1CCCC(n2nc(Cc3ccc(Cl)cc3)c3ccccc3c2=O)CC1 (racemic) [AZELASTINE] showed a clearance [1] of 22 mL/min/kg, a half-life [2] of 60 min and a Kp [3] of 7.5. For the same compound, the bioavailability [4] was 46%, the Ki [5] was 50.1 nM and the Vd [6] was 1.8 L/kg. The bioavailability [7] was 7%, the clearance [8] was 35 mL/min/kg and the Ki (Histamine H3 receptor) was 158 nM. The half-life [9] was 192 min, the LBF (Rattus norvegicus) was 41% and the Ki [10] was 50.1 nM. The Vd [11] was 4.9 L/kg, the IC50 (Cytochrome P450 2D6) was 1000 nM and the bioavailability [12] was 40%. The Time (Cavia porcellus) was <24 h.
